Residues, ends and D or L forms follow the SMILES beside them.

Usually Kd stands for the constant that tells how readily two partners part at equilibrium.

Assay [1] addresses NuMA_C (1898-1912) (human) (UniProt Q14980). Put plainly: fluorescence polarisation. A general note: In fluorescence polarisation assays a small probe gives low polarisation when free and higher when bound to something large.
Assay [2] concerns the target NuMA_N (1885-1898) (human) (UniProt Q14980). In words: fluorescence polarisation.
For assay [3], the target named is mInsc38 (aa 20-57) (mouse). In words: fluorescence polarisation.
For a further assay, the target named is Mud peptide (Drosophila). Put plainly: fluorescence polarisation.
In assay [4] the target is mInsc22 (aa 19-40), peptide of the fluorescence assays (mouse). In words: fluorescence polarisation.
Another assay addresses T1, LGN TPR repeats (Mus musculus, UniProt Q8VDU0).
T1 sequence (Q8VDU0 22-357): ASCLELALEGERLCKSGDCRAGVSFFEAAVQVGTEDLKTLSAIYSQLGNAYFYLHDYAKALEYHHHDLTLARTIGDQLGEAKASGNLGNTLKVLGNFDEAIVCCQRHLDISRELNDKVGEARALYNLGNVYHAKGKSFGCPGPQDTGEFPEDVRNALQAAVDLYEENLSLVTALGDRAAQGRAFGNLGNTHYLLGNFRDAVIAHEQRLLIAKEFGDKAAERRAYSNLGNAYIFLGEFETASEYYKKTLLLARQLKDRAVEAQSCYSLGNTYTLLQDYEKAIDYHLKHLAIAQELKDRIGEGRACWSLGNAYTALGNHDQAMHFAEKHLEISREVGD
The settings on record: fit of the LGN TPR0-7/NuMA fluorescence polarization binding curve; Fig. 2C. The method in brief: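 Fluorescence polarization at 25 °C using a fluorimeter with an automated polarizer. A FITC-labeled human NuMA peptide (~1 μM) was titrated with mouse LGN TPR0-7 in 50 mM Tris pH 8.0, 100 mM NaCl, 1 mM DTT, 1 mM EDTA. The LGN fragment was expressed from a modified pET32a vector in E. coli BL21(DE3) at 16°C and purified by Ni2+-NTA then size-exclusion chromatography.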

Assay [5] concerns the target FITC-labeled NuMA peptide (aa 1886-1912) (human) (UniProt Q14980). Put plainly: fluorescence polarisation + ITC.

Consider LGN(15-350) (domain or fragment), for which the Kd is 67100 nM in assay [1], 31700 nM in assay [2], 47 nM in assay [3] and 230 nM in the assay with Mud peptide (Drosophila).
Consider “LGN TPR4-7 (aa 191-350) (domain or fragment)”, for which the fold decrease in binding affinity (against LGN TPR0-7) in assay [4] came out at 10 fold.
As to `CC[C@H](C)[C@H](NC(=O)[C@H](CCCNC(=N)N)NC(=O)[C@H](CC(N)=O)NC(=O)[C@H](Cc1c[nH]c2ccccc12)NC(=O)[C@H](CC(=O)O)NC(=O)[C@H](CC(=O)O)NC(=O)[C@H](CC(C)C)NC(=O)[C@H](CCC(N)=O)NC(=O)[C@H](CCC(=O)O)NC(=O)[C@@H]1CCCN1C(=O)[C@H](CCC(=O)O)NC(=O)[C@H](CC(=O)O)NC(=O)[C@H](CCC(N)=O)NC(=O)[C@H](CS)NC(=O)[C@@H](NC(=O)CNC(=O)[C@H](CCSC)NC(=O)[C@H](Cc1ccc(O)cc1)NC(=O)[C@H](Cc1ccccc1)NC(=O)[C@H](CO)NC(=O)[C@@H](N)CC(N)=O)[C@@H](C)O)C(=O)N[C@@H](C)C(=O)N[C@@H](CCC(=O)O)C(=O)N[C@@H](CC(C)C)C(=O)N[C@@H](CCC(N)=O)C(=O)N[C@@H](CCC(N)=O)C(=O)N[C@@H](CCCNC(=N)N)C(=O)O` [NuMA] (H-NSFYMGTCQDEPEQLDDWNRIAELQQR-OH; N-terminus and C-terminus assumed), the “Hill coefficient of LGN/NuMA binding curve” value on LGN TPR repeats is about 2.0.
As to LGN (aa 15-479) (domain or fragment), the dissociation constant (Kd) in assay [5] is 60 nM.
Consider LGN (aa 27-350) (domain or fragment), for which, in assay [5], the fold decrease in NuMA binding (against the longer LGN fragments) came to 200 fold.

Source of the values: PMC3158460 (Molecular cell, 2011).
